Results taken from ChEMBL document CHEMBL4049418, “6-OH-Phenanthroquinolizidine Alkaloid and Its Derivatives Exert Potent Anticancer Activity by Delaying S Phase Progression” (J Med Chem, 2017).
Activity calls are given as the source filed them. The calls are words filed in the database; no cut-off is given here.

Key:
Bel-7402 [1] = assay: Inhibition of DNA synthesis in human Bel7402 cells assessed as BrdU incorporation at 10 uM preincubated for 1 hr followed by BrdU addition for 30 mins by FITC/propidium iodide staining based flow cytometry (reference value: 35.5%); format: functional; design: scale not given: the % may be the effect or the level left
How it was run: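 BEL-7402 cells (3 × 10⁵ per well) exposed to compounds 1 h, then labeled with 10 μM BrdU for 30 min; trypsinized, fixed in 70% ethanol at −20 °C ≥1 h, 2 N HCl 20 min, neutralized with 0.1 M borate, stained with anti-BrdU-FITC plus PI 30 min; BrdU-positive cells quantified by flow cytometry; three independent experiments, mean + SD.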

Bel-7402 [2] = assay: Induction of DNA damage in human Bel7402 cells assessed as increase in gamma-H2AX levels at 0.1 to 10 uM after 1 hr by Western blot analysis; format: functional, cell-based
How it was run: (§1)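 BEL-7402 cells (1.5 × 10⁵ per well, 12-well plates) exposed to compounds for 1 h. Phospho-Chk1 Ser345, phospho-Chk2 Thr68 and γH2AX detected by Western blot. Camptothecin at 1 μM served as the DNA-damage reference.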

Bel-7402 [3] = assay: Induction of DNA damage in human Bel7402 cells assessed as increase in CHK2 phosphorylation at Thr68 residue at 0.1 to 10 uM after 1 hr by Western blot analysis; format: functional, cell-based; how it was run: as §1
Bel-7402 [4] = assay: Induction of apoptosis in human Bel7402 cells assessed as early apoptotic cells at 1 uM after 72 hrs by Annexin V/propidium iodide staining based flow cytometric analysis (reference value: 3.66%); format: functional
How it was run: (§2)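 BEL-7402 cells (3 × 10⁵ per well, 6-well plates) exposed for 72 h. Harvested, PBS-washed, resuspended in cold binding buffer with annexin V–FITC and PI, and stained 15 min in the dark at room temperature. Early apoptotic, late apoptotic and necrotic fractions quantified by flow cytometry.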

Bel-7402 [5] = assay: Induction of apoptosis in human Bel7402 cells assessed as necrotic cells at 1 uM after 72 hrs by Annexin V/propidium iodide staining based flow cytometric analysis (reference value: 0.38%); format: functional
[6] = Growth inhibition of human KB-MDR cells after 8 days by methylene blue-staining based spectrophotometry; format: functional; conditions: 192 h
MRC5 = assay: Antiproliferative activity against human MRC5 cells assessed as reduction in viability after 72 hrs by SRB assay; format: cell-based; conditions: MRC5, 72 h
How it was run: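 Cells seeded and dosed in triplicate for 72 h. Suspension lines (HL-60, K-562, K562/ADR, HL-60/MX2) were read by MTT: 5 mg/mL MTT stock added, 4 h at 37 °C, formazan dissolved in 10% SDS/5% isobutanol/10 mM HCl, A570. Adherent lines were read by SRB: fixed with cold 10% TCA, stained with 0.4% SRB in 1% acetic acid, A540. IC50 from four-parameter logistic fit; mean of ≥3 independent experiments.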

[7] = Selectivity ratio of IC50 for human MRC5 cells to IC50 for human A549 cells
How it was run: (§3)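 SRB assay: A549 (F-12, 10% FBS) and MRC-5/MRC-9 (EMEM, 10% FBS) treated in triplicate 72 h, fixed with ice-cold 10% TCA, stained with 0.4% SRB in 1% acetic acid, absorbance 540 nm; IC₅₀ by four-parameter logistic fit, mean of ≥3 independent experiments.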

[8] = Selectivity ratio of IC50 for human MRC9 cells to IC50 for human A549 cells; how it was run: as §3
[9] = Cytotoxicity against Sprague-Dawley rat primary neuronal cells assessed as reduction in cell viability at 300 nM after 24 hrs by MTT assay; format: cell-based; conditions: read-out: INH
Bel-7402 [10] = assay: Antiproliferative activity against human Bel7402 cells assessed as reduction in cell viability at 0.12 to 10 nM up to 10 days by fluorescence-based cell imaging method; format: functional
How it was run: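 Live-cell imaging (IncuCyte ZOOM) of BEL-7402 cells seeded at 1.5 × 10⁴ per well in 12-well plates. Cells treated in triplicate with a concentration gradient and imaged continuously for 10 days to build growth curves.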

Bel-7402 [11] = assay: Cell cycle arrest in human Bel7402 cells assessed as accumulation in S-phase after 24 hrs by propidium iodide staining-based flow cytometry; format: functional
How it was run: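 BEL-7402 cells exposed for 24 h, then fixed in 70% ethanol at −20 °C for ≥1 h. Stained with 50 μg/mL propidium iodide plus 10 μg/mL RNase A for 30 min in the dark at room temperature. DNA content read by flow cytometry on ≥1.0 × 10⁴ cells per sample.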

Bel-7402 [12] = assay: Cell cycle arrest in human Bel7402 cells assessed as delay in progression of S-phase to G2-phase at 10 nM pre-treated with aphidicolin for 16 hrs followed by compound addition measured up to 24 hrs by propidium iodide staining-based flow cytometric method; format: functional
How it was run: (§4)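 Exponentially growing cells synchronized in early S phase with 0.2 μg/mL aphidicolin for 16 h. Cells released into fresh medium with or without compound for set times. Ethanol-fixed, stained with PI/RNase, and cell cycle distribution read by flow cytometry. Representative of three independent experiments.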

SMMC-7721 = assay: Cell cycle arrest in human SMMC7721 cells assessed as delay in progression of S-phase to G2-phase at 1 to 10 nM pre-treated with aphidicolin for 16 hrs followed by compound addition measured after 24 hrs by propidium iodide staining-based flow cytometric method; format: functional; how it was run: as §4
Bel-7402 [13] = assay: Induction of DNA damage in human Bel7402 cells assessed as increase in CHK2 phosphorylation at Thr68 residue at 1 to 100 nM after 1 hr by Western blot analysis; format: functional, cell-based; how it was run: as §1
Bel-7402 [14] = assay: Induction of apoptosis in human Bel7402 cells assessed as late apoptotic cells at 1 nM after 72 hrs by Annexin V/propidium iodide staining based flow cytometric analysis (reference value: 3.6%); format: functional; how it was run: as §2
Bel-7402 [15] = assay: Induction of apoptosis in human Bel7402 cells assessed as viable cells at 10 nM after 72 hrs by Annexin V/propidium iodide staining based flow cytometric analysis (reference value: 92.4%); format: functional; conditions: Bel-7402, 72 h, read-out: Activity
Bel-7402 [16] = assay: Induction of apoptosis in human Bel7402 cells assessed as early apoptotic cells at 10 nM after 72 hrs by Annexin V/propidium iodide staining based flow cytometric analysis (reference value: 3.66%); format: functional; how it was run: as §2
Bel-7402 [17] = assay: Induction of necrosis in human Bel7402 cells after 72 hrs by trypan blue exclusion assay; format: functional, cell-based
How it was run: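 BEL-7402 cells seeded at 5 × 10⁴ per well, exposed to compounds 72 h; trypsinized, stained with 0.4% Trypan blue (9:1 dilution) for 3 min; unstained (viable) and stained (necrotic) cells counted separately on a hemocytometer.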

K562/Adr [18] = assay: Effect on P-gp expression in human K562/ADR cells up to 100 nM after 24 hrs by Western blot analysis; format: functional, cell-based
KB = assay: Cell cycle arrest in human KB/VCR cells assessed as delay in progression of S-phase to G2-phase at 10 nM pre-treated with aphidicolin for 16 hrs followed by compound addition measured up to 12 hrs by propidium iodide staining-based flow cytometric method; format: functional; how it was run: as §4
K562/Adr [19] = assay: Cell cycle arrest in human K562/ADR cells assessed as delay in progression of S-phase to G2-phase at 1 to 10 nM pre-treated with aphidicolin for 16 hrs followed by compound addition measured up to 24 hrs by propidium iodide staining-based flow cytometric method; format: functional

For COc1cc2c3c(c4cc(OC)c(OC)cc4c2cc1OC)[C@H](O)[C@@H]1CCCN1C3, the Activity (Bel-7402 [1]) was 1.9%, the Activity (Bel-7402 [2]) was “inactive” and the Activity (Bel-7402 [3]) was “inactive”. For the same molecule, the Activity (Bel-7402 [4]) was 2.56%, the Activity (Bel-7402 [5]) was 0.81% and the GI50 [6] was 30 nM.

With COc1cc2c3c(c4ccc(O)cc4c2cc1OC)CN1CCCC[C@@H]1C3 the IC50 (MRC5) was 2.6 nM, the “Ratio IC50” value [7] was 3 - 4 and the “Ratio IC50” value [8] was 3 - 4. The cytotoxicity at 24 h, 0.3 µM [9] was 50%, the inhibition (Bel-7402 [10]) was “Active” and the Activity (Bel-7402 [11]) was “Dose-dependent effect”. For the same molecule, the Activity (Bel-7402 [12]) was “Active”, the Activity (SMMC-7721) was “Active” and the Activity (Bel-7402 [13]) was “inactive”. It also gave an Activity (Bel-7402 [14]) of 2.11%, a viability at 0.01 µM (Bel-7402 [15]) of 81% and an Activity (Bel-7402 [16]) of 3.93%. The Activity (Bel-7402 [17]) was “Dose-dependent effect”, the Activity (K562/Adr [18]) was “inactive” and the Activity (KB) was “Active”. For the same molecule, the Activity (K562/Adr [19]) was “Active”.
